Data from BindingDB's records for doi:10.1021/acs.jmedchem.0c01126 (The University of Tokyo, 2020).

How the values were obtained:
[1] = target: Probable G-protein coupled receptor 34 (Mus musculus, UniProt Q9R1K6); experiment: Agonist activity at mouse GPR34 expressed in HEK293 cells co-transfected with AP-TGFalpha/Galphaq/i1 assessed as induction of ectodomain shedding of membrane bound AP-TGFalpha after 1 hr by p-NPP substrate based microplate reader analysis
How it was run: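 HEK293 cells transiently transfected with AP-TGFα, chimeric Gα and mouse GPR34 vectors, then treated with compound. Empty-vector cells (AP-TGFα plus chimeric Gα) served as background. Receptor-specific AP-TGFα release was taken after subtracting that background, and concentration-response curves gave EC50 and Emax. Mean and SEM of 3−8 independent experiments.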

[2] = target: Putative P2Y purinoceptor 10 (Mus musculus, UniProt Q8BFU7); experiment: Agonist activity at mouse P2Y10 expressed in HEK293 cells co-transfected with AP-TGFalpha/Galphaq/i1 assessed as induction of ectodomain shedding of membrane bound AP-TGFalpha after 1 hr by p-NPP substrate based microplate reader analysis
Putative P2Y purinoceptor 10, sequence (Q8BFU7 whole entry, the tested form may be a part): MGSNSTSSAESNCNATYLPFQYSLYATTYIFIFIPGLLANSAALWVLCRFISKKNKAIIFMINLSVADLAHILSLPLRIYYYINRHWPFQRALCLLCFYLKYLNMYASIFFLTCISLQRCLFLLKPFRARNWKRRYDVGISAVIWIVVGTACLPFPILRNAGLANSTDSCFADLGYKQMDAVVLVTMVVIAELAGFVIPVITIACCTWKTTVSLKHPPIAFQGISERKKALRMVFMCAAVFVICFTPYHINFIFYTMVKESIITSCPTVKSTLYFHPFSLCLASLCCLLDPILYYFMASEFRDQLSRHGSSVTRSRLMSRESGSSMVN
How it was run: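 Run the same way as the GPR34 shedding assay, but with a mouse P2Y10 expression vector in HEK293 cells alongside AP-TGFα and chimeric Gα. Receptor-specific AP-TGFα release was found by subtracting the empty-vector background. EC50 and Emax came from concentration-response curves. Mean and SEM of 3−8 independent experiments.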

[3] = target: G protein-coupled receptor 34a (Danio rerio, UniProt Q6XCC7); experiment: Agonist activity at zebrafish GPR34 type a expressed in HEK293 cells co-transfected with AP-TGFalpha/Galphaq/i1 assessed as induction of ectodomain shedding of membrane bound AP-TGFalpha after 1 hr by p-NPP substrate based microplate reader analysis
G protein-coupled receptor 34a, sequence (Q6XCC7 1-389): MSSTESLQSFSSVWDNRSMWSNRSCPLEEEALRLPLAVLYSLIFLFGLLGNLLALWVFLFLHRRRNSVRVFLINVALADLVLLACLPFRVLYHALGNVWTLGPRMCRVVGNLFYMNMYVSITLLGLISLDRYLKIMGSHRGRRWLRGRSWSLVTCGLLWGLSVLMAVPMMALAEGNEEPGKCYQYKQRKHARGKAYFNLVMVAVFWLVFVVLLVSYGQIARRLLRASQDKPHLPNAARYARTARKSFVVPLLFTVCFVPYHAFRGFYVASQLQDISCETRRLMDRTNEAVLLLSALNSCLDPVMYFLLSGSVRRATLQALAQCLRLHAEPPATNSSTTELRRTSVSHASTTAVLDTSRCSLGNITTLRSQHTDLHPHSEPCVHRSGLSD

Probable G-protein coupled receptor 34, sequence (Q9R1K6 whole entry, the tested form may be a part): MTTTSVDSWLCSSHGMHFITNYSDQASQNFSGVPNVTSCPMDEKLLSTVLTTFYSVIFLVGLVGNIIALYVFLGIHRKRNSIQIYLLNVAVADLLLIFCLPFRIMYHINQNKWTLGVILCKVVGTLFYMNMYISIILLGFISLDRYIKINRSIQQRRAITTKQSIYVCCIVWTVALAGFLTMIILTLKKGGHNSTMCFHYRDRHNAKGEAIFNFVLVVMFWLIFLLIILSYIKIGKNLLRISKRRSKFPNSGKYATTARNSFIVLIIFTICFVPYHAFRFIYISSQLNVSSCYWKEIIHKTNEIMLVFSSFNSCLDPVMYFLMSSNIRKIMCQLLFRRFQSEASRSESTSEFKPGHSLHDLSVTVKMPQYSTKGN

| EC50 [1] [µM] | EC50 [2] [µM] | EC50 [3] [µM] | SMILES |
| --- | --- | --- | --- |
| > 3.16 |  |  | CCCCCCCC/C=C\CCCCCCCC(=O)OCCOP(=O)(O)OC[C@H](N)C(=O)O |
| > 3.16 |  |  | CCCCCCCC/C=C\CCCCCCCC(=O)O[C@@H](C)COP(=O)(O)OC[C@H](N)C(=O)O |
|  | > 3.16 |  | CCCCCCCC/C=C\CCCCCCCC(=O)OC[C@@H](COC)OP(=O)(O)OC[C@H](N)C(=O)O |
|  | > 3.16 |  | CCCCCCCC/C=C\CCCCCCCC(=O)OC[C@H](COC)OP(=O)(O)OC[C@H](N)C(=O)O |
|  | > 3.16 |  | CCCCCCCC/C=C\CCCCCCCC(=O)OC[C@@H](COCC)OP(=O)(O)OC[C@H](N)C(=O)O |
|  | > 3.16 |  | CCCCCCCC/C=C\CCCCCCCC(=O)OC[C@@H](COCCC)OP(=O)(O)OC[C@H](N)C(=O)O |
|  | > 3.16 |  | COC[C@H](COC(=O)CCc1ccccc1OCc1cccc(Oc2ccccc2)c1)OP(=O)(O)OC[C@H](N)C(=O)O |
|  | > 3.16 | > 3.16 | CCOC[C@H](COC(=O)CCc1ccccc1OCc1cccc(Oc2ccccc2)c1)OP(=O)(O)OC[C@H](N)C(=O)O |
| > 3.16 |  |  | CCCCCCCCCCCOc1ccccc1CCC(=O)O[C@H]1CCOC[C@H]1OP(=O)(O)OC[C@H](N)C(=O)O |
| > 3.16 |  |  | CCCCCCCCCCCOc1ccccc1CCC(=O)O[C@H]1COCC[C@@H]1OP(=O)(O)OC[C@H](N)C(=O)O |
